Results published in ChEMBL document CHEMBL3046705, “Design and synthesis of benzoylphenylureas with fluorinated substituents on the aniline ring as insect growth regulators” (2011).

Legend:
Type in all cases: functional
Culex pipiens pallens [1] = assay: Insecticidal activity against fourth-instar larval stage of Culex pipiens pallens (mosquito) assessed as mortality at 0.01 mg/l at 25 +/-1 degC after 8 days; details: 192 h
How it was run: (§1)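 Larvicidal test against mosquito larvae followed a previously reported procedure. Test solutions were made by dissolving each compound in acetone and adding distilled water to give the series of concentrations.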

Mythimna separata [2] = assay: Insecticidal activity against fourth-instar larval stage of Mythimna separata (Oriental armyworm) infested drug-pretreated corn leaves assessed as mortality at 10 mg/l at 25 +/-1 degC after 4 days
Mythimna separata [3] = assay: Insecticidal activity against fourth-instar larval stage of Mythimna separata (Oriental armyworm) infested drug-pretreated corn leaves assessed as mortality at 50 mg/l at 25 +/-1 degC after 4 days
Mythimna separata [4] = assay: Insecticidal activity against fourth-instar larval stage of Mythimna separata (Oriental armyworm) infested drug-pretreated corn leaves assessed as mortality at 25 mg/l at 25 +/-1 degC after 4 days
Culex pipiens pallens [5] = assay: Insecticidal activity against fourth-instar larval stage of Culex pipiens pallens (mosquito) assessed as mortality at 0.005 mg/l at 25 +/-1 degC after 8 days; details: 192 h; how it was run: as §1
Culex pipiens pallens [6] = assay: Insecticidal activity against fourth-instar larval stage of Culex pipiens pallens (mosquito) assessed as mortality at 0.025 mg/l at 25 +/-1 degC after 8 days; details: 192 h; how it was run: as §1
Mythimna separata [7] = assay: Insecticidal activity against fourth-instar larval stage of Mythimna separata (Oriental armyworm) infested drug-pretreated corn leaves assessed as mortality at 2.5 mg/l at 25 +/-1 degC after 4 days
Mythimna separata [8] = assay: Insecticidal activity against fourth-instar larval stage of Mythimna separata (Oriental armyworm) infested drug-pretreated corn leaves assessed as mortality at 1 mg/l at 25 +/-1 degC after 4 days
Culex pipiens pallens [9] = assay: Insecticidal activity against fourth-instar larval stage of Culex pipiens pallens (mosquito) assessed as mortality at 0.0025 mg/l at 25 +/-1 degC after 8 days; details: 192 h; how it was run: as §1
Mythimna separata [10] = assay: Insecticidal activity against fourth-instar larval stage of Mythimna separata (Oriental armyworm) infested drug-pretreated corn leaves assessed as mortality at 5 mg/l at 25 +/-1 degC after 4 days
Culex pipiens pallens [11] = assay: Insecticidal activity against fourth-instar larval stage of Culex pipiens pallens (mosquito) assessed as mortality at 2 mg/l at 25 +/-1 degC after 8 days; details: 192 h; how it was run: as §1
Culex pipiens pallens [12] = assay: Insecticidal activity against fourth-instar larval stage of Culex pipiens pallens (mosquito) assessed as mortality at 0.1 mg/l at 25 +/-1 degC after 8 days; details: 192 h; how it was run: as §1
Culex pipiens pallens [13] = assay: Insecticidal activity against fourth-instar larval stage of Culex pipiens pallens (mosquito) assessed as mortality at 0.05 mg/l at 25 +/-1 degC after 8 days; details: 192 h; how it was run: as §1
Mythimna separata [14] = assay: Insecticidal activity against fourth-instar larval stage of Mythimna separata (Oriental armyworm) infested drug-pretreated corn leaves assessed as mortality at 200 mg/l at 25 +/-1 degC after 4 days
Mythimna separata [15] = assay: Insecticidal activity against fourth-instar larval stage of Mythimna separata (Oriental armyworm) infested drug-pretreated corn leaves assessed as mortality at 100 mg/l at 25 +/-1 degC after 4 days
Culex pipiens pallens [16] = assay: Insecticidal activity against fourth-instar larval stage of Culex pipiens pallens (mosquito) assessed as mortality at 0.25 mg/l at 25 +/-1 degC after 8 days; details: 192 h; how it was run: as §1

Structure (SMILES) | mortality at 10 µg/mL (Mythimna separata [2]) [%] | mortality at 50 µg/mL (Mythimna separata [3]) [%] | mortality at 0.005 µg/mL (Culex pipiens pallens [5]) [%] | mortality at 0.025 µg/mL (Culex pipiens pallens [6]) [%] | mortality at 2.5 µg/mL (Mythimna separata [7]) [%] | mortality at 1 µg/mL (Mythimna separata [8]) [%] | mortality at 5 µg/mL (Mythimna separata [10]) [%] | mortality at 0.1 µg/mL (Culex pipiens pallens [12]) [%] | mortality at 0.05 µg/mL (Culex pipiens pallens [13]) [%] | further results
O=C(NC(=O)c1c(F)cccc1F)Nc1ccc(Oc2cc(Cl)c(OC(F)(F)C(F)F)c(Cl)c2)c(Cl)c1 | 60 | 100 | 30 | 100 | – | – | – | – | – | mortality at 0.01 µg/mL (Culex pipiens pallens [1]): 80%; mortality at 25 µg/mL (Mythimna separata [4]): 90%
O=C(NC(=O)c1c(F)cccc1F)Nc1ccc(Oc2cc(Cl)c(OC(F)(F)C(F)F)c(Cl)c2)cc1 | – | – | 100 | – | 100 | 0 | – | – | – | mortality at 0.0025 µg/mL (Culex pipiens pallens [9]): 50%
O=C(NC(=O)c1c(F)cccc1F)Nc1ccc(COc2cc(Cl)c(OC(F)(F)C(F)F)c(Cl)c2)cc1 | 40 | – | – | – | – | – | 10 | – | – | mortality at 25 µg/mL (Mythimna separata [4]): 100%; mortality at 2 µg/mL (Culex pipiens pallens [11]): 0%
O=C(NC(=O)c1c(F)cccc1F)Nc1ccc(C(F)(C(F)(F)F)C(F)(F)F)cc1 | – | – | 90 | – | 90 | 0 | 100 | – | – | mortality at 0.01 µg/mL (Culex pipiens pallens [1]): 100%; mortality at 0.0025 µg/mL (Culex pipiens pallens [9]): 80%
O=C(NC(=O)c1c(F)cccc1F)Nc1ccc(OC(C(F)(F)F)C(F)(F)F)cc1 | – | – | – | 70 | 80 | 0 | 90 | 100 | 80 | –
O=C(NC(=O)c1c(F)cccc1F)Nc1ccc(COC(C(F)(F)F)C(F)(F)F)cc1 | – | 0 | – | – | – | – | – | 80 | 30 | mortality at 200 µg/mL (Mythimna separata [14]): 40%; mortality at 100 µg/mL (Mythimna separata [15]): 10%; mortality at 0.25 µg/mL (Culex pipiens pallens [16]): 100%
O=C(NC(=O)c1c(F)cccc1F)Nc1cc(Cl)c(OC(F)(F)C(F)F)c(Cl)c1 [HEXAFLUMURON] | 80 | – | – | – | – | – | – | – | – | mortality at 0.25 µg/mL (Culex pipiens pallens [16]): 100%
O=C(NC(=O)c1c(F)cccc1F)Nc1ccc(OCC=C(Cl)Cl)cc1 | – | 60 | – | 60 | – | – | – | 100 | 70 | mortality at 200 µg/mL (Mythimna separata [14]): 90%; mortality at 100 µg/mL (Mythimna separata [15]): 80%
